Assay results published in ChEMBL document CHEMBL1828577, “Design and synthesis of some new thiophene, thienopyrimidine and thienothiadiazine derivatives of antipyrine as potential antimicrobial agents” (2011).
Converted amounts (≈) assume the structure as drawn. The source made the active and inactive calls. No cut-off for these calls is given here.

Tests used:
Assay type in all cases: functional
[1] = test system: Syncephalastrum racemosum; test: Antifungal activity against Syncephalastrum racemosum RCMB 052003 at 10 mg/ml after 3 to 4 days by agar well diffusion method; conditions: for zone of inhibition at 10000 µg/mL: read-out: DIZ
Summary of the method: (§1)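 Agar well diffusion on Sabouraud dextrose agar (glucose–peptone–agar 40:10:15). Culture grown in Sabouraud broth for 3-4 days to 10^5 CFU mL⁻¹; 0.1 mL spread per plate. Wells sealed at the bottom with 0.8% soft agar, then loaded with 100 µl sample at 10 mg mL⁻¹ in DMSO; DMSO control. Incubated at 30 °C for 3–4 days. Zone caliper-read three times; triplicate tests; mean ± SD.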

Aspergillus fumigatus [2] = test: Antifungal activity against Aspergillus fumigatus RCMB 002003 at 10 mg/ml after 3 to 4 days by agar well diffusion method; conditions: for zone of inhibition at 10000 µg/mL: read-out: DIZ; summary of the method: as §1
Geotrichum candidum [3] = test: Antifungal activity against Geotrichum candidum RCMB 052006 at 10 mg/ml after 3 to 4 days by agar well diffusion method; conditions: for zone of inhibition at 10000 µg/mL: read-out: DIZ; summary of the method: as §1
Candida albicans [4] = test: Antifungal activity against Candida albicans RCMB 052002 at 10 mg/ml after 3 to 4 days by agar well diffusion method; conditions: for zone of inhibition at 10000 µg/mL: read-out: DIZ; summary of the method: as §1
Staphylococcus aureus [5] = test: Antibacterial activity against Staphylococcus aureus RCMB 000106 at 10 mg/ml after 24 hrs by agar well diffusion method; conditions: for zone of inhibition at 10000 µg/mL: RCMB 000106, 24 h, read-out: DIZ
Summary of the method: (§2)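 Agar well diffusion on nutrient agar (tryptone 1%, yeast extract 0.5%, NaCl 0.5%, agar 1%, pH 7.0). Plates spread with centrifuged pellets from a 24 h culture (about 10^4-10^6 CFU/ml). 100 µl of sample at 10 mg/mL in DMSO per 6 mm well, DMSO control. Incubated at 37 °C for 24 h. Inhibition zone diameter (mm) caliper-read three times; test run three times; mean ± SD.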

Bacillus subtilis [6] = test: Antibacterial activity against Bacillus subtilis RCMB 000107 at 10 mg/ml after 24 hrs by agar well diffusion method; conditions: for zone of inhibition at 10000 µg/mL: RCMB 000107, 24 h, read-out: DIZ; summary of the method: as §2
Pseudomonas aeruginosa [7] = test: Antibacterial activity against Pseudomonas aeruginosa RCMB 000102 at 10 mg/ml after 24 hrs by agar well diffusion method; conditions: for zone of inhibition at 10000 µg/mL: RCMB 000102, 24 h, read-out: DIZ; summary of the method: as §2
Escherichia coli [8] = test: Antibacterial activity against Escherichia coli RCMB 000103 at 10 mg/ml after 24 hrs by agar well diffusion method; conditions: for zone of inhibition at 10000 µg/mL: RCMB 000103, 24 h, read-out: DIZ; summary of the method: as §2
Aspergillus fumigatus [9] = test: Antifungal activity against Aspergillus fumigatus RCMB 002003 after 3 to 4 days by two fold serial dilution method
Summary of the method: (§3)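 MIC by agar plate method. Two-fold serial dilutions in Sabouraud dextrose broth, autoclaved at 121 °C for 25 min; DMSO control. Loop of culture diluted to 10⁵–10⁶ CFU mL⁻¹. Incubated at 30 °C for 3–4 days, then colonies counted. MIC taken as the lowest concentration fully inhibiting growth relative to control, ignoring a single colony or faint haze.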

Geotrichum candidum [10] = test: Antifungal activity against Geotrichum candidum RCMB 052006 after 3 to 4 days by two fold serial dilution method; summary of the method: as §3
Candida albicans [11] = test: Antifungal activity against Candida albicans RCMB 052002 after 3 to 4 days by two fold serial dilution method; summary of the method: as §3
[12] = test system: Syncephalastrum racemosum; test: Antifungal activity against Syncephalastrum racemosum RCMB 052003 after 3 to 4 days by two fold serial dilution method; summary of the method: as §3
Staphylococcus aureus [13] = test: Antibacterial activity against Staphylococcus aureus RCMB 000106 after 24 hrs by two fold serial dilution method; conditions: RCMB 000106, 24 h
Summary of the method: (§4)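 MIC by agar plate method. Two-fold serial dilutions in nutrient broth (beef extract 5 g, peptone 10 g per litre, pH 7.0), autoclaved at 121 °C for 25 min; DMSO control. Loop inoculum diluted to 10⁵–10⁶ CFU mL⁻¹. Incubated at 37 °C for 24 h, then colonies counted. MIC taken as the lowest concentration giving complete inhibition, ignoring a single colony or faint haze.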

Bacillus subtilis [14] = test: Antibacterial activity against Bacillus subtilis RCMB 000107 after 24 hrs by two fold serial dilution method; conditions: RCMB 000107, 24 h; summary of the method: as §4
Pseudomonas aeruginosa [15] = test: Antibacterial activity against Pseudomonas aeruginosa RCMB 000102 after 24 hrs by two fold serial dilution method; conditions: RCMB 000102, 24 h; summary of the method: as §4
Escherichia coli [16] = test: Antibacterial activity against Escherichia coli RCMB 000103 after 24 hrs by two fold serial dilution method; conditions: RCMB 000103, 24 h; summary of the method: as §4
[17] = test system: Syncephalastrum racemosum; test: Antifungal activity against Syncephalastrum racemosum RCMB 052003 at 30 mg/ml after 3 to 4 days by agar well diffusion method; conditions: read-out: DIZ

SMILES	diameter of the inhibition zone (DIZ) [1]	diameter of the inhibition zone (DIZ) (Pseudomonas aeruginosa [7])	diameter of the inhibition zone (DIZ) (Escherichia coli [8])	zone of inhibition at 10000 µg/mL (Aspergillus fumigatus [2])	zone of inhibition at 10000 µg/mL (Geotrichum candidum [3])	zone of inhibition at 10000 µg/mL (Candida albicans [4])	zone of inhibition at 10000 µg/mL (Staphylococcus aureus [5])	zone of inhibition at 10000 µg/mL (Bacillus subtilis [6])	zone of inhibition at 10000 µg/mL [1]	zone of inhibition at 10000 µg/mL (Escherichia coli [8])	further results
Cc1c(Nc2csc(N)c2C(N)=O)c(=O)n(-c2ccccc2)n1C	inactive	inactive	inactive	–	–	–	–	–	–	–	diameter of the inhibition zone (DIZ) (Aspergillus fumigatus [2]): inactive; diameter of the inhibition zone (DIZ) (Geotrichum candidum [3]): inactive; diameter of the inhibition zone (DIZ) (Candida albicans [4]): inactive; diameter of the inhibition zone (DIZ) (Staphylococcus aureus [5]): inactive; diameter of the inhibition zone (DIZ) (Bacillus subtilis [6]): inactive
CCOC(=O)C(=O)CC(=O)Nc1c(C)n(C)n(-c2ccccc2)c1=O	inactive	inactive	inactive	11.1 mm	13.4 mm	10.6 mm	16.3 mm	16.2 mm	–	–	–
Cc1c(Nc2csc3c2C(=O)N[S+]([O-])N3)c(=O)n(-c2ccccc2)n1C (stereo not given)	–	inactive	inactive	15.1 mm	14.4 mm	13.4 mm	18.3 mm	19.2 mm	10.6 mm	–	–
Cc1c(Nc2csc(NC(=O)CCl)c2C#N)c(=O)n(-c2ccccc2)n1C	–	–	–	20.1 mm	18.3 mm	15.4 mm	19.4 mm	24.1 mm	11.2 mm	16.2 mm	zone of inhibition at 10000 µg/mL (Pseudomonas aeruginosa [7]): 18.9 mm; MIC (Aspergillus fumigatus [9]): 39 µg/mL (≈ 97 µM); MIC (Geotrichum candidum [10]): 78 µg/mL (≈ 194 µM); MIC (Candida albicans [11]): 156 µg/mL (≈ 388 µM); MIC [12]: 313 µg/mL (≈ 779 µM); MIC (Staphylococcus aureus [13]): 39 µg/mL (≈ 97 µM); MIC (Bacillus subtilis [14]): 19 µg/mL (≈ 47.3 µM); MIC (Pseudomonas aeruginosa [15]): 39 µg/mL (≈ 97 µM); MIC (Escherichia coli [16]): 78 µg/mL (≈ 194 µM)
Clc1ccccc1C(c1ccccc1)(c1ccccc1)n1ccnc1 [CLOTRIMAZOLE]	–	–	–	–	–	–	–	–	–	–	zone of inhibition at 30000 µg/mL [17]: 20 mm
Cc1c(Nc2csc3ncnc(N)c23)c(=O)n(-c2ccccc2)n1C	–	inactive	–	12.5 mm	12.8 mm	11 mm	13.9 mm	15.2 mm	13.4 mm	10.4 mm	–
Cc1c(Nc2csc(N)c2C#N)c(=O)n(-c2ccccc2)n1C	–	–	–	24.3 mm	22.4 mm	17.2 mm	23.9 mm	27.2 mm	18.9 mm	24.4 mm	zone of inhibition at 10000 µg/mL (Pseudomonas aeruginosa [7]): 22.8 mm; MIC (Aspergillus fumigatus [9]): 19 µg/mL (≈ 58.4 µM); MIC (Geotrichum candidum [10]): 19 µg/mL (≈ 58.4 µM); MIC (Candida albicans [11]): 39 µg/mL (≈ 120 µM); MIC [12]: 39 µg/mL (≈ 120 µM); MIC (Staphylococcus aureus [13]): 19 µg/mL (≈ 58.4 µM); MIC (Bacillus subtilis [14]): 9.5 µg/mL (≈ 29.2 µM); MIC (Pseudomonas aeruginosa [15]): 39 µg/mL (≈ 120 µM); MIC (Escherichia coli [16]): 19 µg/mL (≈ 58.4 µM)
CCC(C)n1ncn(-c2ccc(N3CCN(c4ccc(OCC5COC(Cn6cncn6)(c6ccc(Cl)cc6Cl)O5)cc4)CC3)cc2)c1=O (stereo not given) [ITRACONAZOLE]	–	–	–	–	–	–	–	–	–	–	zone of inhibition at 30000 µg/mL [17]: 22 mm
CCO/C=N\c1scc(Nc2c(C)n(C)n(-c3ccccc3)c2=O)c1C#N	–	–	–	19.2 mm	17.4 mm	14.2 mm	18.4 mm	19.2 mm	8.5 mm	13.8 mm	zone of inhibition at 10000 µg/mL (Pseudomonas aeruginosa [7]): 16.2 mm; MIC (Aspergillus fumigatus [9]): 78 µg/mL (≈ 204 µM); MIC (Geotrichum candidum [10]): 78 µg/mL (≈ 204 µM); MIC (Candida albicans [11]): 156 µg/mL (≈ 409 µM); MIC [12]: 625 µg/mL (≈ 1640 µM); MIC (Staphylococcus aureus [13]): 78 µg/mL (≈ 204 µM); MIC (Bacillus subtilis [14]): 39 µg/mL (≈ 102 µM); MIC (Pseudomonas aeruginosa [15]): 78 µg/mL (≈ 204 µM); MIC (Escherichia coli [16]): 156 µg/mL (≈ 409 µM)
CCOC(=O)c1c(Nc2c(C)n(C)n(-c3ccccc3)c2=O)csc1N	–	–	–	22.1 mm	22 mm	16.4 mm	20.2 mm	25.3 mm	18.2 mm	23.8 mm	zone of inhibition at 10000 µg/mL (Pseudomonas aeruginosa [7]): 20.8 mm; MIC (Aspergillus fumigatus [9]): 19 µg/mL (≈ 51 µM); MIC (Geotrichum candidum [10]): 39 µg/mL (≈ 105 µM); MIC (Candida albicans [11]): 78 µg/mL (≈ 209 µM); MIC [12]: 39 µg/mL (≈ 105 µM); MIC (Staphylococcus aureus [13]): 39 µg/mL (≈ 105 µM); MIC (Bacillus subtilis [14]): 19 µg/mL (≈ 51 µM); MIC (Pseudomonas aeruginosa [15]): 39 µg/mL (≈ 105 µM); MIC (Escherichia coli [16]): 19 µg/mL (≈ 51 µM)
Cc1c(Nc2csc3ncn(N)c(=N)c23)c(=O)n(-c2ccccc2)n1C	inactive	inactive	inactive	–	–	–	–	–	–	–	diameter of the inhibition zone (DIZ) (Aspergillus fumigatus [2]): inactive; diameter of the inhibition zone (DIZ) (Geotrichum candidum [3]): inactive; diameter of the inhibition zone (DIZ) (Candida albicans [4]): inactive; diameter of the inhibition zone (DIZ) (Staphylococcus aureus [5]): inactive; diameter of the inhibition zone (DIZ) (Bacillus subtilis [6]): inactive
Cc1c(NC(=O)/C=C/c2cccs2)c(=O)n(-c2ccccc2)n1C	inactive	inactive	inactive	14.2 mm	–	13.4 mm	11 mm	11.2 mm	–	–	diameter of the inhibition zone (DIZ) (Geotrichum candidum [3]): inactive
Cc1c(NC(=O)CC(=O)C(=O)NN)c(=O)n(-c2ccccc2)n1C	–	inactive	inactive	11.2 mm	13.4 mm	–	17.2 mm	14.4 mm	13.4 mm	–	diameter of the inhibition zone (DIZ) (Candida albicans [4]): inactive
CC(=O)Nc1c(C)n(C)n(-c2ccccc2)c1=O	inactive	inactive	–	14.3 mm	13.4 mm	12.2 mm	15.9 mm	13.2 mm	–	11.4 mm	–
